Measured values of several laboratories.
Lines come from different studies, so protocols differ.
Target: Death-associated protein kinase 2 (DAPK2, Homo sapiens, UniProt Q9UIK4)

| SMILES | test | setting | endpoint | result |
| --- | --- | --- | --- | --- |
| CN(C)C(=O)Cn1cc(-c2nc([C@@](C)(c3ccc(-c4cnc(N)nc4)cc3)C3CC3)no2)cn1 | cell-free assay, competition with immobilised ligand | 1 µM | remaining binding | 100% |
| CC(C)(O)[C@H]1CC[C@H](Nc2ccc3ncc(-c4cccc(C(F)(F)F)c4)n3n2)CC1 | enzyme activity, inhibitor | 1 µM | remaining activity | 107% |
| CNC(=O)c1cc(Oc2ccc(NC(=O)Nc3ccc(Cl)c(C(F)(F)F)c3)cc2)ccn1 | enzyme activity, inhibitor | 0.3 µM | inhibition | 5% |
| Nc1ncnc2occ(-c3ccc(NC(=O)Nc4cc(C(F)(F)F)ccc4F)cc3)c12 | cell-free assay, inhibitor | 20 µM | remaining signal | 25% |
| Cc1cc(NC(=O)c2cccc3cc(-c4cccc5[nH]nc(N)c45)ccc23)ccc1F | enzyme activity, inhibitor | 0.1 µM | activity vs control | 96% |
| Cc1cnc(NC2CCOCC2)nc1-n1cnc(C(=O)NC(CN)c2cc(F)cc(Cl)c2)c1 (stereo not shown) | enzyme activity, inhibitor, radiometric | 1 µM | remaining activity | 108% |
| Cc1ccc(C(=O)Nc2ccc(CN3CCN(C)CC3)c(C(F)(F)F)c2)cc1C#Cc1cnc2cccnn12 | enzyme activity, inhibitor | 23.5 nM | remaining activity | 100% |
| COc1cc(-c2cn(C3CCc4c(F)cccc4N(CC(F)(F)F)C3=O)nn2)ccc1-n1cnc(C)c1 (stereo not shown) | cell-free assay, competition with immobilised ligand | 1 µM | remaining binding | 100% |
| CCCOc1ccc(OC)c(F)c1C(=O)c1ccc(C(=O)N[C@@H]2CNC[C@H]2NC(=O)c2ccc3[nH]ncc3c2)cc1 | enzyme activity, inhibitor | 10 µM | remaining activity | 84% |
| N#CCCc1ccc2c(c1)-c1[nH]c3ccc([N+](=O)[O-])cc3c1CC(=O)N2 | cell-free assay | 0.5 µM | remaining signal | 96.5% |
| CO[C@@H](C)c1c(Nc2ccc([C@@H](N(C)C(=O)C3CCS(=O)(=O)CC3)C(F)(F)F)cc2)cnc2cc(Cl)nn12 | binding, competition with immobilised ligand | 1 µM | remaining binding | 41% |
| CC(C)(C)c1nc(-c2cccc(NS(=O)(=O)c3c(F)cccc3F)c2F)c(-c2ccnc(N)n2)s1 | enzyme activity, inhibitor, radiometric | 1 µM | remaining activity | 92% |
| COc1ccc2c(c1)O[C@@H](c1ccc(OC)c(OC)c1)C[C@H]2NC(=O)C1(c2ccc3c(c2)OC(F)(F)O3)CC1 | cell-free assay, competition with immobilised ligand | 1 µM | remaining binding | 98% |
| O=C1Nc2ccc(Cl)cc2C1=Cc1cc(Cl)c(O)c(Cl)c1 | cell-free assay | 0.5 µM | remaining signal | 135% |
| Cc1nc(C2CCN(C(=O)c3ccc(OC(F)(F)F)cc3N)CC2)c2ncc(N3CCN(C)CC3)cc2n1 | cell-free assay, competition with immobilised ligand | 1 µM | remaining binding | 100% |
| Cc1ccc(Nc2nccc(N(C)c3ccc4c(C)n(C)nc4c3)n2)cc1S(N)(=O)=O | enzyme activity, inhibitor | 0.3 µM | inhibition | 1% |
